Test system: MS2 coat protein
Experiment: apparent Kd, MS2 coat protein; higher = weaker binding; RNA-MaP array
Method in brief: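 The designed RNAs, transcribed from sequenced DNA templates on an Illumina sequencing chip, were incubated with fluorescently labeled MS2 coat protein at room temperature. Protein ranged from 1.5 nM to 3 μM, with 0.8–1.5 h incubation at the lowest and 10–20 min at the highest concentrations, in Tris-HCl pH 7.5 buffer with KCl, MgCl2, BSA, DTT, tRNA and Tween20, with or without input ligand. The median of per-cluster binding-curve fits gives the apparent Kd, and designs measured on fewer than 10 clusters were excluded.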

[1] = designed as: ON switch for flavin mononucleotide, no ligand
[2] = ligand present: flavin mononucleotide, designed as: ON switch for flavin mononucleotide
[3] = designed as: ON switch for theophylline, no ligand
[4] = ligand present: theophylline, designed as: ON switch for theophylline
[5] = designed as: OFF switch for flavin mononucleotide, no ligand
[6] = ligand present: flavin mononucleotide, designed as: OFF switch for flavin mononucleotide

| Sequence | apparent Kd [1] | apparent Kd [2] | apparent Kd [5] | apparent Kd [6] | also measured |
| --- | --- | --- | --- | --- | --- |
| AAAACGGGUUAGAAGGGCAAUUUUGAUGACAGUGCAGGAUAUAACUUGUGUCCGAAUAUGGACAUGAGGAUCACCCAUGUUAGU | 468 nM | 185 nM | – | – | – |
| CACAAACCAGAGAAGGCCCUAAGAGUAUAGAGAAUACGAAACAUGAGGAUCACCCAUGUCAUAUGGGAGGAUAUCAACAAGAUU | 135 nM | 11.3 nM | – | – | – |
| CCAGGACAUGAGGAUCACCCAUGUACGGUCAGCGAAGGAUAUAUUGCGUGGCGAGUGCUGAUAGAAGGUCGUAAAC | 15 nM | 10.9 nM | – | – | – |
| GACACCGGUAUGGAGGAUAUGGGAGACAGUACAUGAGGAUCACCCAUGUCGUUAAGAAGAUAUCACCAGAAGGCCACUCGGUCGAG | 13.5 nM | 9.63 nM | – | – | – |
| CUCAAUUAAGAGAAGGUUACUUGUGUUACGUGUAAAGGAUAUCUAAGCGCUAGGCACAUGAGGAUCACCCAUGUUCCUGCCUUU | 7.64 nM | 6.03 nM | – | – | – |
| GGCACACAUGAGGAUCACCCAUGUGGCGAUACCAGUUGAUGGUAAAACCCUUGGCAGCGCCAGUCACAUGCAGAUAGUUACUGAA | – | – | – | – | apparent Kd [3]: 13.9 nM; apparent Kd [4]: 16.5 nM |
| UCUUGACAUGAGGAUCACCCAUGUCACAUUUCUAGAGGAUAUAUACAUGUUGAUCUCUGUAUAGAAGGCUAAGUCG | 18.5 nM | 11.7 nM | – | – | – |
| UUUGAAAAGCAGAAGGUUCAUAACAUGAGGAUCACCCAUGUGACAUUAAUGAUCCGGUUUUUACGAAAGGAUAUGCUUCUCCUA | – | – | 8.33 nM | 32.6 nM | – |
| AGGGAACAUGAGGAUCACCCAUGUGCCGAUACCAGUGAUUUUCAGCACCCUUGGCAGCGGAACCUUUGUUAUAUUAUUCUUAGGG | – | – | – | – | apparent Kd [3]: 36.7 nM; apparent Kd [4]: 28.2 nM |
| CCAGUUGACUAGAAGGCAAUACGGAUAAAGUAACUGACCACAUGAGGAUCACCCAUGUAUCCCAUUGAGGAUAUAGCAUUAAGU | – | – | 44.2 nM | 25.8 nM | – |
| ACUAUUCAUUAUGGCACAUGAGGAUCACCCAUGUAGUGCGAACAGGAUAUACAAAAGAAUGUCAAGUAGAAGGGUUCCAGGUUC | 28 nM | 19.8 nM | – | – | – |
| UUUCGUAACCAACAUGAGGAUCACCCAUGUAGAAAGUUCCUAAGAAGGACAUAACCCAAUAGCAUGUAGGAUAUAAGUAAUCAC | 12.1 nM | 10.8 nM | – | – | – |
| GAAUUAAAUCAAGGAUAUCUGUGGAAGCGGACCUCUUACAUGAGGAUCACCCAUGUUCGCGAGCAAGAGAAGGUGAUUAGCGAA | – | – | 414 nM | 131 nM | – |
| UUCUCACAUGAGGAUCACCCAUGUCUAAGGAGUACAGGAUAUGUGCCGUGAUUUUCGAGUACAGAAGGGUACAAUU | 273 nM | 33.6 nM | – | – | – |
| GGGUGAAGUGAGAAGGUUGGUGCUAGUUAAUUCAAAGGAUAUCAUUACUACGACAUGAGGAUCACCCAUGUAGCUGUACUGGAA | – | – | 14.3 nM | 12.4 nM | – |
| AAUGACGCGAAGAAGGACUGAUACCAGCUAAAAGUAGGAUAUUCUGAACGUGGACGGUUUACAUGAGGAUCACCCAUGUAUGAA | – | – | 9.29 nM | 9.01 nM | – |
| UCUAGUGCAUAGGAUAUCAUGGUUCAUUAGUACUGAGAAGGAUGCACAUGAGGAUCACCCAUGUUCUCUGACAG | – | – | 26.2 nM | 80.5 nM | – |
| GACAUCAUAGGAGGAUAUGUUUUCUAAAGACUGACAGAAGGCCAGAACAGUAAGAACAAAAGACAUGAGGAUCACCCAUGUGUU | 16.6 nM | 9.36 nM | – | – | – |
| AAGAAGUACCAGAAGGGAGGAGGAAAUCUACAUGAGGAUCACCCAUGUACUUGCGGAUUUAAAUCUCAGGAUAUGGGAUACACA | 49.7 nM | 12.9 nM | – | – | – |
| AAAUUACACGAGAAGGGCAGUGAAUAUCUGUCUGCAGGAUAUCGCUACAUGAGGAUCACCCAUGUUUUCAGUAGUACUAGCGAA | – | – | 9.74 nM | 9.06 nM | – |
| UUGAUAGCAGGAUAUACCAGUCAUGUCUCGCAAUUUACCCGACAUGAGGAUCACCCAUGUAGAAGGGCUGUUUA | – | – | 15.3 nM | 14.5 nM | – |
| UAAAGAUGUGCAGGAUAUUAGAAACGGCGGGAACUUAAAUUCAAACAUGAGGAUCACCCAUGUAAUAAGAAGGGCAAACUAAGA | – | – | 15.9 nM | 20.6 nM | – |
| UAUUAACAUGAGGAUCACCCAUGUUAUAGAGACCUAGGAUAUGCUUGCAUCCUCGCUCGUGCAGAAGGAGGUUUAU | 7.08 nM | 5.88 nM | – | – | – |
| AUAGAUAAGCAGAAGGGCUUGAGAUCCGUAACUAUUGACAUGAGGAUCACCCAUGUUCGUCCCUAGCAGGAUAUGCAAAGAAGC | 61.2 nM | 22.5 nM | – | – | – |
| GGCGAUCAGUGAGGAUAUUCCGCGCAAAUACUAGAAGAAGGCACGUAUCAAGGGUUCAGAACAUGAGGAUCACCCAUGUCAAGC | 14 nM | 10.1 nM | – | – | – |
| CCCACGUACGAGAAGGCACCGGUUUGAUCCACGUAAGUCCUUUACAUGAGGAUCACCCAUGUAGGUGAGGAUAUCGUCAUGACU | – | – | 160 nM | 264 nM | – |
| CCAGCUCUAUAGGAUAUUCUUGAUGAAGACACGGAAGAAGGAUAGACAUGAGGAUCACCCAUGUCCUUACAUGU | – | – | 19.4 nM | 17.3 nM | – |

| Sequence | apparent Kd [1] | apparent Kd [2] | apparent Kd [5] | apparent Kd [6] | also measured |
| --- | --- | --- | --- | --- | --- |
| CGAUACAAAUAAAGCGUUCGUCCGCCAGAUACCAGAUUCAUUUCCAUCCCUUGGCAGCUGUCGACAUGAGGAUCACCCAUGUUUG | – | – | – | – | apparent Kd (designed as: OFF switch for theophylline, no ligand): 18.3 nM; apparent Kd (ligand present: theophylline, designed as: OFF switch for theophylline): 20.9 nM |
| ACGAGGUACACAGGAUAUGCAAACAUGAGGAUCACCCAUGUGUUCGCCAAUAUCGUGAAUGUGUCGCAGAAGGGUGGUAGUCUA | 12.3 nM | 9.83 nM | – | – | – |
| GCUAGCGGUAAGAAGGCAUAGACCAAAACUUCAUGAGGAUAUUAUUUGCGGCAUUCGCUCCAAGGACAUGAGGAUCACCCAUGU | 15.4 nM | 16.3 nM | – | – | – |
| CAGGGACAUGAGGAUCACCCAUGUAAGGAUAUGCCCAAAAGAGCGACUACUAAAGGAGGCAGAAGGUACGAACG | – | – | 28.6 nM | 31.6 nM | – |
| CUCUAACAAGGAUAUACAUGUCCCAGGAUCCUAUAGGCUUUACAUGAGGAUCACCCAUGUAGAAGGUGUAUUAC | – | – | 18.7 nM | 16.4 nM | – |
| UACCAAAUCACAGGAUAUGAGGCGCCAGCUAGGUCAGAAGGGUGACAUGAGGAUCACCCAUGUUCGCAGAAAAUAAUUGCUAAG | 688 nM | 678 nM | – | – | – |
| UUAGGUGCAGGAUAUACAAGACUUAGUAGGAUACCAGACCUACAUGAGGAUCACCCAUGUAGAAGGGCAAUGCA | – | – | 20.6 nM | 16.9 nM | – |
| GACAAGACAGGAUAUACAUAUAUGUAGCACGAAGAGUUAAGACAUGAGGAUCACCCAUGUAGAAGGGUCAUAAA | – | – | 19.2 nM | 17.7 nM | – |
| UAUACUAAUGUCAGGAUAUUAUAAAGUAAGAUAUAUAAGAAGGGACAUGAGGAUCACCCAUGUGACAAGGACGA | – | – | 13.4 nM | 29.8 nM | – |
| UUGUUUAGGAUAGGAUAUAGGUCUAAAAGUGAGUCGGACAUGAGGAUCACCCAUGUGGGUGCGAUCUAGAAGGAUCCGCCGCGG | – | – | 754 nM | 269 nM | – |
| UACGUGUUAGGAUAUCGAGUAGUAUGGCUGGCCUGCAAAACCGAGAAGGAACAUGAGGAUCACCCAUGUAUCUU | – | – | 8.05 nM | 11.3 nM | – |
| AUCGAUAAGAAGAAGGCAUUGGCGAUGACGUUAUGAGGAUAUUCAACUACAGCUUGACCACUACAUGAGGAUCACCCAUGUGAA | 19.6 nM | 12.1 nM | – | – | – |
| CGGAAACAAGUAGGAUAUCACUUGAAUGUACAUGAGGAUCACCCAUGUUCCUUACGGCCGCGUUUUGAGAAGGACUAUUCAAAA | – | – | 17.6 nM | 15 nM | – |
| AGUUUUAUCGUGUAGGAUAUGGGAUAAUCAACAUGAGGAUCACCCAUGUCAUGAGUGACAAGCGACCAGAAGGACACCAAUACAAC | 400 nM | 55.8 nM | – | – | – |
| UGGUAGUUGGAGAAGGGAUCGUCGGAACCCAGAUCAGGAUAUCCGACUACAUGAGGAUCACCCAUGUCCUAUCAGUACAAGUAC | – | – | 20.2 nM | 41 nM | – |
| ACAUGAGGAUCACCCAUGUCUACGAAGGUCGAAAUUAAUACCAGAAGGCGCGUCGACUAAGAGUGCGAGGAUAUGGUGUGUCGA | 52 nM | 9.96 nM | – | – | – |
| GAUUGGCUAGGAUAUACAGUGUCUAAGUCGACACCGUGAUAACAUGAGGAUCACCCAUGUAGAAGGAGCACAAA | – | – | 6.78 nM | 11.4 nM | – |
| AUAGAGGAAGGAUAUACAUGAGGAUCACCCAUGUAACGAAGUAGUUGGAUGCCAUGAAGUAGAAGGUCCAGAUG | – | – | 14.5 nM | 13.6 nM | – |
| CCGGAGACCGUGUCAGCGGAAGCAAGAACACGAGGACCGGUACGGCCGCCACUCGAAAGAAGACAUGAGGAUCACCCAUGUCCAU | – | – | – | – | apparent Kd (designed as: OFF switch for tryptophan, no ligand): 12 nM; apparent Kd (ligand present: tryptophan, designed as: OFF switch for tryptophan): 13.9 nM |
| AGGAAACAUGAGGAUCACCCAUGUGAGGAUAUACAAAAGAGCGAAAGAAGAAAUUAAUGUAGAAGGCACGUCAA | – | – | 15.1 nM | 13.3 nM | – |
| AACAUGAGGAUCACCCAUGUUAGAAUAACAACGGAAAUAACAGAGGAUAUCGUUAAUUAAUAGCGCGAGAAGGCAGAAUUCAAA | 6.86 nM | 5.95 nM | – | – | – |
| AAUGGAAGGGAGAAGGCACGCUCUGUCGAACCGUGAGGAUAUCCAUCGGGUAAUAUACAUGAGGAUCACCCAUGUGGCGUCCAG | 25.8 nM | 14.6 nM | – | – | – |
| GGUACGGCAGGAUAUGGCCUGGACUACAUGAGGAUCACCCAUGUCUUGCAGAAUGUCUAGCCAGAAGGGCCAUGAA | – | – | 14.6 nM | 8.52 nM | – |
| CGUAAUAACUCACAGGAUAUGCGAGAGGAGACAUGAGGAUCACCCAUGUGACCAUGAAUAUUCCUGCAGAAGGGUGAUAAAUCAUU | 13 nM | 18 nM | – | – | – |
| AGGAGACAUGAGGAUCACCCAUGUCCAGAUACCAGAAUGUCUUUGUUCCCUUGGCAGCUGUGGAAAUCUGACCUGCCUCGGUCUG | – | – | – | – | apparent Kd [3]: 14.2 nM; apparent Kd [4]: 15.7 nM |
| UAUUGGAUGACAGGAUAUCUACGAAGAAGUUGACAUGAGGAUCACCCAUGUAGGGUGUGGAGCAUAGAGAAGGGUCAGAACCUC | – | – | 702 nM | 440 nM | – |
| CCGGAAUUGCAGGAUAUACGCAAACCACAUGCUGUAGAAGGGCAAACAUGAGGAUCACCCAUGUGGUCGAGCAG | – | – | 13.4 nM | 17.9 nM | – |

Source: the EternaBench riboswitch data
